Laboratory results reported in PMC5707466 (Chemical Science, 2015).
Read-outs that look alike come from different tables or passages of the source. Blank lines part the entries; values can stand above or below the molecule they belong to. Where no end group is shown, it is not given here. [ ]: non-standard residue; d: D form. AzaTyr = not defined here

Experiments:
[1] = SPR calibration with sucrose solutions; type: physicochemical; settings: absence of the microporous membrane; calibration slope
In short: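 The SPR instrument was calibrated without the microporous membrane by successive injections of sucrose solutions with refractive indices from 1.33772 to 1.35589. Sensitivity is the response per refractive index unit (nm/RIU).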

[2] = SPR monitoring of sucrose diffusion/equilibration in dialysis chamber; type: physicochemical; settings: for t eff unstirred (experimental): passive mixing, fit of SPR data with eqn (2); for experimental effective diffusion time: unstirred
In short: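 The dialysis chamber was a PDMS spacer (150 μm–1.0 mm) on the gold prism, filled with PBS and topped by a 0.4 μm-pore membrane. The sensor carried a 3-MPA-LHDLHD-OH monolayer. Sucrose was injected into the reservoir, and the SPR response was followed in the sensing chamber. Neither chamber was stirred, so mixing was by diffusion only. Effective diffusion time was fitted with c = ceq(1 – e^(–t/teff)).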

[3] = Theoretical effective diffusion through microporous membrane; settings: 200 nm membrane pore radius
In short: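 This is a calculation, not a measurement: Deff/D0 through the membrane was computed with the Renkin equation from hydrodynamic radius (RH) and pore radius (RP), with a membrane pore diameter of 0.4 μm. Theoretical effective diffusion times assumed continuous stirring of the chambers.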

[4] = with microporous membrane
CD36 [5] = molecular target: T1, CD36 (Homo sapiens, UniProt P16671); settings: saline solution (stated for DBG178); CD36 SPR biosensor; cited from earlier work
CD36 [6] = molecular target: T1, CD36; experiment: CD36 SPR biosensor with dialysis chamber; type: binding; settings: for SPR signal change: 10 μM peptide, buffer (PBS), CD36 sensor
In short: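 Hexahistidine-tagged CD36 was captured by Cu2+ chelation on a 3-MPA-LHDLHD-OH monolayer. The monolayer was self-assembled overnight, then NTA-coupled via EDC/NHS. A PDMS spacer was filled with PBS and capped with a 0.4 μm-pore membrane. Peptide in PBS, untreated serum or whole blood was injected into the reservoir for 90 min per concentration. Triplicates ran in separate sensing chambers, with blank serum/blood in the reference channel and background subtracted.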

CD36 [7] = molecular target: T1, CD36; experiment: CD36 SPR biosensor without dialysis chamber; type: binding; settings: matrix not stated
[8] = molecular target: hexahistidine-tagged type B scavenger receptor CD36 (cluster of differentiation 36) (UniProt P16671); experiment: SPR
[9] = molecular target: hexahistidine-tagged type B scavenger receptor CD36 (cluster of differentiation 36) (UniProt P16671); experiment: SPR; remark: listed apart in the source
[10] = molecular target: hexahistidine-tagged type B scavenger receptor CD36 (cluster of differentiation 36) (UniProt P16671); experiment: SPR; remark: listed apart in the source

T1 sequence (P16671 whole entry): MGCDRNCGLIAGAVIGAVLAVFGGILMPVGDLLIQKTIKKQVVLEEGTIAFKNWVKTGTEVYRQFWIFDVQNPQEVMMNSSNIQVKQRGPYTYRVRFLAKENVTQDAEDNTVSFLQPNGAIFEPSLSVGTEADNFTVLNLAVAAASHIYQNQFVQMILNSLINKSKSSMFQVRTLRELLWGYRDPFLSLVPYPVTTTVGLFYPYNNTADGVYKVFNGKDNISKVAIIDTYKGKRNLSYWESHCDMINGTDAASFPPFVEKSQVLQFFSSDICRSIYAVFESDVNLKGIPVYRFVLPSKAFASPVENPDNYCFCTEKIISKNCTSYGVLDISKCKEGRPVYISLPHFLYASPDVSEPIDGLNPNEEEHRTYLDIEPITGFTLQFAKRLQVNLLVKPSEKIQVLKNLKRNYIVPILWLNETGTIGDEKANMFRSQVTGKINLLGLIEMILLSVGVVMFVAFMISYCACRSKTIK
hexahistidine-tagged type B scavenger receptor CD36 (cluster of differentiation 36), sequence (P16671 whole entry): as above

SPR sensitivity without microporous membrane [1]: 2221 nm/RIU
t eff unstirred (experimental) ([2]; spacer 0.15 mm): 5529 s
t eff unstirred (experimental) ([2]; spacer 0.30 mm): 9892 s
t eff unstirred (experimental) ([2]; spacer 0.60 mm): 26 590 s
experimental effective diffusion time ([2]; spacer 1 mm (1000 μm), b26 prints unit as hours): 15.5 h
t eff unstirred (experimental) ([2]; spacer 1.00 mm): 55 687 s
experimental effective diffusion time ([2]; spacer 150 μm): 1.5 h
increase in equilibration time of the sensing chamber in absence of mixing ([2]; spacer 150 μm, unstirred experimental vs stirred theoretical): 300 fold
RH/RP [3]: 0.00235
Molecule: OC[C@H]1O[C@@](CO)(O[C@H]2O[C@H](CO)[C@@H](O)[C@H](O)[C@H]2O)[C@@H](O)[C@@H]1O [Sucrose, sucrose]

Molecule: BSA: bovine serum albumin (BSA) (MW = 66.4 kDa)
diffusion time required to observe a significant SPR response / large shift [4]: ~8 h

SPR response (CD36 [6]; 7.5 μM, human serum, dialysis chamber, 90 min, reference-subtracted, triplicate): 0.49 ± 0.02 nm
SPR signal change (CD36 [6]; dialysis chamber): 0.28 ± 0.11 nm
concentrations that could not be detected (CD36 [6]; dialysis chamber, saline/PBS, 90 min per concentration): below 5 μM
difference in SPR response with vs without dialysis chamber (CD36 [6]; highest concentration): 12%
SPR response with the microdialysis chamber (CD36 [6]; highest concentration, matrix not stated): 0.78 nm
calibration curve signal in human serum (in words) (CD36 [6]; human serum vs PBS, same concentration range, Fig. 3): increased in signal compared to PBS
analysis time sufficient to reach equilibrium of the SPR sensor (CD36 [6]; whole blood, dialysis chamber, Fig. SI4): 90 min
SPR response in whole blood (in words) (CD36 [6]; whole human blood, 5, 7.5 and 10 μM, vs human serum, Fig. 3): in great agreement with human serum
SPR response without the dialysis chamber (CD36 [7]; 8.75 μM, no dialysis chamber): 0.71 ± 0.10 nm
SPR response without the microporous membrane (CD36 [7]; highest concentration): 0.89 nm
Molecule: His-D-Trp-Ala-AzaTyr-D-Phe-Lys-NH2 [DBG178]
Kd (CD36 [5]): 5 µM
SPR response at nanomolar concentrations (CD36 [6]; nanomolar range, dialysis chamber): below the detection limit of the SPR sensor

SPR signal change (CD36 [6]; dialysis chamber): –0.073 ± 0.030 nm
Molecule: His-D-Trp-AzaLeu-Trp-D-Phe-Ala-NH2 [CP-2B(i), reference compound]
Kd (CD36 [5]): 31 µM

SPR response at the highest concentration [8]: 0.78 nm
Kd [9]: 17 µM
SPR response at 7.5 uM [9]: 0.49 nm
SPR response at 8.75 uM [9]: 0.71 nm
SPR response at the highest concentration [9]: 0.89 nm
SPR signal change at 10 uM [9]: 0.28 nm
SPR response at 7.5 uM [10]: 0.46 nm
Molecule: H[dW]A[AzaTyr][dF]K-NH2 (reading uncertain; also: printed as His-D-Trp-Ala-AzaTyr-D-Phe-Lys-NH2) [DBG178 (His-D-Trp-Ala-AzaTyr-D-Phe-Lys-NH2)]
